Data from ChEMBL document CHEMBL4251664, “Biocompatible Boron-Containing Prodrugs of Belinostat for the Potential Treatment of Solid Tumors” (ACS Med Chem Lett, 2018).
The source made the active and inactive calls. The rule behind the calls is not given here.

Tests used:
[1] = test system: MDA-MB-231; test: Antiproliferative activity against human MDA-MB-231 cells after 72 hrs by resazurin dye based fluorescence assay; format: functional, cell-based; settings: MDA-MB-231, 72 h
[2] = test system: MCF7; test: Antiproliferative activity against human MCF7 cells after 72 hrs by resazurin dye based fluorescence assay; format: functional, cell-based; settings: MCF7, 72 h
[3] = test system: NCI-H460; test: Antiproliferative activity against human NCI-H460 cells after 72 hrs by resazurin dye based fluorescence assay; format: functional, cell-based; settings: NCI-H460, 72 h
[4] = test system: MDA-MB-231; test: Prodrug conversion in human MDA-MB-231 cells assessed as belinostat level after 3 days by UHPLC-MS/MS analysis; format: ADME, cell-based; settings: mda-mb-231, 72 h
Outline: (§1)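 MDA-MB-231 or HeLa cells were incubated with the pinacol boronate prodrug, and culture medium was sampled daily from day 1 to day 6. The prodrug, boronic acid forms and belinostat were separated, identified and quantified by HPLC coupled to an Orbitrap mass spectrometer. Results are in ng/mL as mean ± SEM of triplicate experiments.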

[5] = test system: MDA-MB-231; test: Prodrug conversion in human MDA-MB-231 cells assessed as belinostat level after 6 days by UHPLC-MS/MS analysis; format: ADME, cell-based; settings: mda-mb-231, 144 h; outline: as §1
[6] = test system: MDA-MB-231; test: Prodrug conversion in human MDA-MB-231 cells assessed as (E)-4-((3-(3-(N-phenylsulfamoyl)phenyl)acrylamidooxy)methyl)phenylboronic acid level after 1 day by UHPLC-MS/MS analysis; format: ADME, cell-based; settings: mda-mb-231, 24 h; outline: as §1
[7] = test system: MDA-MB-231; test: Prodrug conversion in human MDA-MB-231 cells assessed as (E)-4-((3-(3-(N-phenylsulfamoyl)phenyl)acrylamidooxy)methyl)phenylboronic acid level after 3 days by UHPLC-MS/MS analysis; format: ADME, cell-based; settings: mda-mb-231, 72 h; outline: as §1
[8] = test system: HeLa; test: Prodrug conversion in human HeLa cells assessed as belinostat level after 2 days by UHPLC-MS/MS analysis; format: ADME, cell-based; settings: 48 h; outline: as §1
[9] = test system: HeLa; test: Prodrug conversion in human HeLa cells assessed as belinostat level after 5 days by UHPLC-MS/MS analysis; format: ADME, cell-based; settings: 120 h; outline: as §1
[10] = test system: HeLa; test: Prodrug conversion in human HeLa cells assessed as belinostat level after 6 days by UHPLC-MS/MS analysis; format: ADME, cell-based; settings: 144 h; outline: as §1
[11] = test system: HeLa; test: Prodrug conversion in human HeLa cells assessed as (E)-4-((3-(3-(N-phenylsulfamoyl)phenyl)acrylamidooxy)methyl)phenylboronic acid level after 2 days by UHPLC-MS/MS analysis; format: ADME, cell-based; settings: 48 h; outline: as §1
[12] = test system: HeLa; test: Prodrug conversion in human HeLa cells assessed as (E)-4-((3-(3-(N-phenylsulfamoyl)phenyl)acrylamidooxy)methyl)phenylboronic acid level after 6 days by UHPLC-MS/MS analysis; format: ADME, cell-based; settings: 144 h; outline: as §1
[13] = target: T1, Protein deacetylase HDAC6 (Homo sapiens, UniProt Q9UBN7); test: Inhibition of human HDAC6 using RHKK(Ac)AMC as substrate
T1 sequence (Q9UBN7 whole entry): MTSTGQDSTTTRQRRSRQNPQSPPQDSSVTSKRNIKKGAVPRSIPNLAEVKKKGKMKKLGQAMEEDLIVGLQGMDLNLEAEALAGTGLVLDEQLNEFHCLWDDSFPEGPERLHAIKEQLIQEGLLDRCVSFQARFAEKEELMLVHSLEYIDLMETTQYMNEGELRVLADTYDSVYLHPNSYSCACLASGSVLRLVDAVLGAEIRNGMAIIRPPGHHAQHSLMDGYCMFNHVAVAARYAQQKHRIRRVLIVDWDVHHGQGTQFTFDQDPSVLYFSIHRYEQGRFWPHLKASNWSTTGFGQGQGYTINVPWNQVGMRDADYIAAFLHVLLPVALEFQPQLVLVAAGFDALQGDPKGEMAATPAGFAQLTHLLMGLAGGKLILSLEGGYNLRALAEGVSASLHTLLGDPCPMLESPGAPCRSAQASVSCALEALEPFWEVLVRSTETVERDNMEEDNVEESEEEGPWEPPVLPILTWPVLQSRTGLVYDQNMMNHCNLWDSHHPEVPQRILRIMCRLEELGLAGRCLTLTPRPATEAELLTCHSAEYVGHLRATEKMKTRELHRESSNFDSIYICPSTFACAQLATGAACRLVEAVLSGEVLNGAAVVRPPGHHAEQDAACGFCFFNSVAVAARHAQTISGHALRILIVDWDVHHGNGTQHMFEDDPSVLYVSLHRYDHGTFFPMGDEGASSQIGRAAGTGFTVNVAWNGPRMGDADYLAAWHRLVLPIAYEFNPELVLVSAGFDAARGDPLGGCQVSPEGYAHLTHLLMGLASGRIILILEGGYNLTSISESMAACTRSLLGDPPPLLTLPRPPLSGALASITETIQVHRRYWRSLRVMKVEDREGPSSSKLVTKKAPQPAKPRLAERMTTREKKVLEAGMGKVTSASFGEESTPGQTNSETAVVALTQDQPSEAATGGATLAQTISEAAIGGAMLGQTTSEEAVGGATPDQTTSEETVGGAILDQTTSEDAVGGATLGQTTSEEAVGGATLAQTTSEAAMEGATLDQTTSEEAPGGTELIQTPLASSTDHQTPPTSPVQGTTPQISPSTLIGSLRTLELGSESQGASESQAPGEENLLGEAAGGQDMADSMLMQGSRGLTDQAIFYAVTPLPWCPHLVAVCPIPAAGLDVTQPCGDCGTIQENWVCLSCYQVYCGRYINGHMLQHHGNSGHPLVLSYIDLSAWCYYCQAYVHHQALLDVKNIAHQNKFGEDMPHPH

[14] = target: T2, Histone deacetylase 8 (Homo sapiens, UniProt Q9BY41); test: Inhibition of human HDAC8 using RHK(Ac)K(Ac)AMC as substrate
T2 sequence (Q9BY41 whole entry): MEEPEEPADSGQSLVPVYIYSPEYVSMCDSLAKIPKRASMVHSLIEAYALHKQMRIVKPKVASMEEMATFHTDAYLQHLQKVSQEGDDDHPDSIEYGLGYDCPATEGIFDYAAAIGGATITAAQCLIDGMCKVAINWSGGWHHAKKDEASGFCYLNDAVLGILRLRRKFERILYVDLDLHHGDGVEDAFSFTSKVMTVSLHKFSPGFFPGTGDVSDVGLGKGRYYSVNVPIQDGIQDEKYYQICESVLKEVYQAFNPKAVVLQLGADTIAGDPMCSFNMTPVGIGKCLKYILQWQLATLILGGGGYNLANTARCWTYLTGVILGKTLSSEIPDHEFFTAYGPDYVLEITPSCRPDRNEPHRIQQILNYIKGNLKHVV

[15] = test system: MCF7; test: Antitumor activity against human MCF7 cells implanted in ovariectomized nu/nu mouse assessed as tumor remission at 10 mg/kg, sc administered once daily for 22 days measured at 1 day interval for 3 weeks during compound dosing; format: functional, organism-based
[16] = test system: MCF7; test: Antitumor activity against human MCF7 cells implanted in ovariectomized nu/nu mouse assessed as tumor volume at 10 mg/kg, sc administered once daily for 22 days measured post last dose (reference value: 869 +/- 173 mm3); format: functional
[17] = test system: MCF7; test: Antitumor activity against human MCF7 cells implanted in ovariectomized nu/nu mouse assessed as tumor weight at 10 mg/kg, sc administered once daily for 22 days measured post last dose (reference value: 743 +/- 142 mg); format: functional
[18] = test system: MCF7; test: Antitumor activity against human MCF7 cells implanted in ovariectomized nu/nu mouse assessed as tumor growth inhibition at 10 mg/kg, sc administered once daily for 22 days measured post last dose relative to control; format: functional; settings: 528 h, read-out: TGI

IC50 [1]: 303 nM | IC50 [2]: 1460 nM | IC50 [3]: 430 nM | Drug metabolism [4]: 20.3 ng/mL | Drug metabolism [5]: 27.8 ng/mL | Drug metabolism [6]: 331.8 ng/mL | Drug metabolism [7]: 246.9 ng/mL | Drug metabolism [8]: 6.6 ng/mL | Drug metabolism [9]: 3.7 ng/mL | Drug metabolism [10]: 3.8 ng/mL | Drug metabolism [11]: 147.4 ng/mL | Drug metabolism [12]: 49.6 ng/mL | EC50 [13]: 20200 nM | EC50 [14]: 341000 nM
Structure (SMILES): CC1(C)OB(c2ccc(CONC(=O)/C=C/c3cccc(S(=O)(=O)Nc4ccccc4)c3)cc2)OC1(C)C
Activity [15]: Active | Activity [16]: 127 mm3 | Activity [17]: 109 mg | inhibition in vivo at 10 mg/kg [18]: 85.4%
